From ChEMBL document CHEMBL1806389, “Synthesis, in vitro and in vivo evaluation of fluorine-18 labelled FE-GW405833 as a PET tracer for type 2 cannabinoid receptor imaging” (Bioorg Med Chem, 2011)
“And” between values parts separate entries of the source, which are not always exact repeats. Identical values can stand only once. The source made the active and inactive calls. The rule behind the calls is not given here.

Assays:
Striatum [1] = experiment: In vivo binding affinity to human CB2 receptor D80N mutant expressed in Fisher rat […] at 37 MBq, iv after up to 60 mins by microPET study; format: functional, organism-based; settings: 37 M, tested as the 18F-labelled form
Cannabinoid receptor 2 [2] = target: T1, Cannabinoid receptor 2 (Homo sapiens, UniProt P34972); experiment: Inverse agonist activity at human CB2 receptor expressed in CHO cells assessed as effect on [35S]-GTPgammaS binding after 1 hrs by beta counting relative to control; format: functional, cell-based; settings: tested as the 18F-labelled form
[3] = Octanol-phosphate buffer partition coefficient, log D of the compound at pH 7.4; format: physicochemical
Outline: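 Radiolabelled tracer partitioned between 1-octanol and 0.025 M phosphate buffer pH 7.4; log D from distribution of radioactivity.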

Cannabinoid receptor 1 = Cannabinoid receptor 1 (Homo sapiens, UniProt P21554); experiment: Displacement of [3H]-SR141716A from human CB1 receptor expressed in CHO cells after 1 hrs by beta counting; format: cell-based
Cannabinoid receptor 2 [4] = target: T1, Cannabinoid receptor 2; experiment: Displacement of [3H]-CP55940 from human CB2 receptor expressed in CHO cells after 1 hrs by beta counting; format: cell-based
Cannabinoid receptor 2 [5] = target: T1, Cannabinoid receptor 2; experiment: Inverse agonist activity at human CB2 receptor expressed in CHO cells assessed as effect on [35S]-GTPgammaS binding after 1 hrs by beta counting; format: functional, cell-based
Kidney [6] = experiment: Biodistribution in NMRI mouse kidney at 6 MBq/ml, iv after 2 mins by gamma counting; format: ADME, organism-based; settings: in vivo
Outline: (§1)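 Tracer formulated in saline at about 6 MBq/ml (diluted HPLC-purified product); 100 µl given into a tail vein. Mice killed by decapitation at 2 or 60 min p.i.; organs, body parts and blood dissected, weighed and gamma-counted. Values as %ID (cpm in organ/total cpm recovered), %ID/g, or SUV. Total blood mass taken as 7% of body mass. Mean SD, n = 4 per time point.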

Kidney [7] = experiment: Biodistribution in NMRI mouse kidney at 6 MBq/ml, iv after 60 mins by gamma counting; format: ADME, organism-based; settings: in vivo, 1 h; outline: as §1
[8] = Biodistribution in NMRI mouse urine at 6 MBq/ml, iv after 2 mins by gamma counting; format: ADME, organism-based; settings: in vivo; outline: as §1
[9] = Biodistribution in NMRI mouse urine at 6 MBq/ml, iv after 60 mins by gamma counting; format: ADME, organism-based; settings: in vivo, 1 h; outline: as §1
Liver [10] = experiment: Biodistribution in NMRI mouse liver at 6 MBq/ml, iv after 2 mins by gamma counting; format: ADME, organism-based; settings: in vivo; outline: as §1
Liver [11] = experiment: Biodistribution in NMRI mouse liver at 6 MBq/ml, iv after 60 mins by gamma counting; format: ADME, organism-based; settings: in vivo, 1 h; outline: as §1
Spleen [12] = experiment: Biodistribution in NMRI mouse spleen at 6 MBq/ml, iv after 2 mins by gamma counting; format: ADME, organism-based; settings: in vivo; outline: as §1
Spleen [13] = experiment: Biodistribution in NMRI mouse spleen at 6 MBq/ml, iv after 60 mins by gamma counting; format: ADME, organism-based; settings: in vivo, 1 h; outline: as §1
Pancreas [14] = experiment: Biodistribution in NMRI mouse pancreas at 6 MBq/ml, iv after 2 mins by gamma counting; format: ADME, organism-based; settings: in vivo; outline: as §1
Pancreas [15] = experiment: Biodistribution in NMRI mouse pancreas at 6 MBq/ml, iv after 60 mins by gamma counting; format: ADME, organism-based; settings: in vivo, 1 h; outline: as §1
Lung [16] = experiment: Biodistribution in NMRI mouse lungs at 6 MBq/ml, iv after 2 mins by gamma counting; format: ADME, organism-based; settings: in vivo; outline: as §1
Lung [17] = experiment: Biodistribution in NMRI mouse lungs at 6 MBq/ml, iv after 60 mins by gamma counting; format: ADME, organism-based; settings: in vivo, 1 h; outline: as §1
Heart [18] = experiment: Biodistribution in NMRI mouse heart at 6 MBq/ml, iv after 2 mins by gamma counting; format: ADME, organism-based; settings: in vivo; outline: as §1
Heart [19] = experiment: Biodistribution in NMRI mouse heart at 6 MBq/ml, iv after 60 mins by gamma counting; format: ADME, organism-based; settings: in vivo, 1 h; outline: as §1
Intestine [20] = experiment: Biodistribution in NMRI mouse intestine at 6 MBq/ml, iv after 2 mins by gamma counting; format: ADME, organism-based; settings: in vivo; outline: as §1
Intestine [21] = experiment: Biodistribution in NMRI mouse intestine at 6 MBq/ml, iv after 60 mins by gamma counting; format: ADME, organism-based; settings: in vivo, 1 h; outline: as §1
Stomach [22] = experiment: Biodistribution in NMRI mouse stomach at 6 MBq/ml, iv after 2 mins by gamma counting; format: ADME, organism-based; settings: in vivo; outline: as §1
Stomach [23] = experiment: Biodistribution in NMRI mouse stomach at 6 MBq/ml, iv after 60 mins by gamma counting; format: ADME, organism-based; settings: in vivo, 1 h; outline: as §1
Blood [24] = experiment: Biodistribution in NMRI mouse blood at 6 MBq/ml, iv after 2 mins by gamma counting; format: ADME, organism-based; settings: in vivo; outline: as §1
Blood [25] = experiment: Biodistribution in NMRI mouse blood at 6 MBq/ml, iv after 60 mins by gamma counting; format: ADME, organism-based; settings: in vivo, 1 h; outline: as §1
Brain [26] = experiment: Biodistribution in NMRI mouse brain at 6 MBq/ml, iv after 2 mins by gamma counting; format: ADME, organism-based; settings: in vivo; outline: as §1
Brain [27] = experiment: Biodistribution in NMRI mouse brain at 6 MBq/ml, iv after 60 mins by gamma counting; format: ADME, organism-based; settings: in vivo, 1 h; outline: as §1
[28] = Metabolic stability in NMRI mouse plasma at 6 MBq/ml, iv after 2 mins by HPLC analysis; format: ADME, organism-based; settings: read-out: Stability
Outline: (§2)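 Normal NMRI mice were given the tracer IV, and plasma and brain were sampled at 2, 10 or 30 min. The percentage of intact tracer was measured by reversed-phase HPLC with 0.05 M ammonium acetate pH 6.9/acetonitrile eluent, 30/70 for plasma and 40/60 for brain, at 1 ml/min.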

[29] = Metabolic stability in NMRI mouse plasma at 6 MBq/ml, iv after 10 mins by HPLC analysis; format: ADME, organism-based; settings: read-out: Stability; outline: as §2
[30] = Metabolic stability in NMRI mouse plasma at 6 MBq/ml, iv after 30 mins by HPLC analysis; format: ADME, organism-based; settings: read-out: Stability; outline: as §2
[31] = Metabolic stability in NMRI mouse brain at 6 MBq/ml, iv after 2 mins by HPLC analysis; format: ADME, organism-based; settings: read-out: Stability; outline: as §2
[32] = Metabolic stability in NMRI mouse brain at 6 MBq/ml, iv after 10 mins by HPLC analysis; format: ADME, organism-based; settings: read-out: Stability; outline: as §2
[33] = Metabolic stability in NMRI mouse brain at 6 MBq/ml, iv after 30 mins by HPLC analysis; format: ADME, organism-based; settings: read-out: Stability; outline: as §2
Brain [34] = experiment: Biodistribution in Wistar rat brain after 60 mins; format: ADME, organism-based; settings: in vivo, 1 h
Striatum [35] = experiment: In vivo binding affinity to human CB2 receptor D80N mutant expressed in Fisher rat right striatum at 37 MBq, iv after 60 mins by microPET study relative to left striatum; format: functional
Outline: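 Normal 8-week-old Fisher rat received stereotactic AAV2/7-eGFP-T2A-hCB2R(D80N) vector in the right striatum and a control eGFP vector in the left striatum. Scanned 34 days later under 3% isoflurane in 2.0 L/min oxygen. Dynamic microPET started immediately after IV injection of about 37 MBq tracer. Images spatially normalized to stereotactic space; striatal time-activity curves from predefined volumes of interest.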

T1 sequence (P34972 whole entry): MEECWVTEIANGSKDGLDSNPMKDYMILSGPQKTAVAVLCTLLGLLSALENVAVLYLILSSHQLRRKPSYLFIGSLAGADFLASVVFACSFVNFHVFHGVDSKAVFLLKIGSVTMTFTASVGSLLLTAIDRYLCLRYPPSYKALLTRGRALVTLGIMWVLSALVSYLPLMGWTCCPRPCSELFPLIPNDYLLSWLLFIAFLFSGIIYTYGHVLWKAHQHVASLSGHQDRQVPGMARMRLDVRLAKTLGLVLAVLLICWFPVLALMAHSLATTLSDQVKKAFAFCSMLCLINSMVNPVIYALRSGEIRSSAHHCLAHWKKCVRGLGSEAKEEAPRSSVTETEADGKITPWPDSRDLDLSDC
Cannabinoid receptor 1, sequence (P21554 whole entry): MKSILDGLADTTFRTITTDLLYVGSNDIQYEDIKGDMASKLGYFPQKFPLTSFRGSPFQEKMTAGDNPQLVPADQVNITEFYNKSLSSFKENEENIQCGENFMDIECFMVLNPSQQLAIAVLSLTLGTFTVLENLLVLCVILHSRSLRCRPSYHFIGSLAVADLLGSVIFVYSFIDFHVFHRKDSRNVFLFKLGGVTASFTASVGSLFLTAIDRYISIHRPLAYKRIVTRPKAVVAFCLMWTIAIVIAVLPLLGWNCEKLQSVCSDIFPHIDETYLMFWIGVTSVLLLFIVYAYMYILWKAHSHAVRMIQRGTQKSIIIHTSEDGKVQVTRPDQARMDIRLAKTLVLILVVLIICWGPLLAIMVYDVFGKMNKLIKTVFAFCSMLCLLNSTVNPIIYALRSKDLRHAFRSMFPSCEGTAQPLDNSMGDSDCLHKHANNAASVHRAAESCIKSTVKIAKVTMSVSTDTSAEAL

## Cc1c(CCN2CCOCC2)c2cc(OCCF)ccc2n1C(=O)c1cccc(Cl)c1Cl
Striatum [1]
  Activity: Active
Cannabinoid receptor 2 [2]
  Emax: -82%

## Cc1c(CCN2CCOCC2)c2cc(OCC[18F])ccc2n1C(=O)c1cccc(Cl)c1Cl
[3]
  logD: 2.8
Cannabinoid receptor 1
  Ki: 10000 nM
Cannabinoid receptor 2 [4]
  Ki: 27 nM
Cannabinoid receptor 2 [5]
  EC50: 17.9 nM
Kidney [6]
  Drug uptake: 9.8 %ID and 15.8 % ID/g
  SUV: 5.5
Kidney [7]
  Drug uptake: 2.2 %ID and 3.4 % ID/g
  SUV: 1.2
[8]
  Drug uptake: 0.1 %ID
[9]
  Drug uptake: 1.4 %ID
Liver [10]
  Drug uptake: 47.4 %ID and 26.3 % ID/g
  SUV: 9.1
Liver [11]
  Drug uptake: 23.7 %ID and 11.4 % ID/g
  SUV: 4
Spleen [12]
  SUV: 3.3
Spleen [13]
  SUV: 1.1
Pancreas [14]
  SUV: 1.2
Pancreas [15]
  SUV: 0.8
Lung [16]
  SUV: 4.5
Lung [17]
  SUV: 0.8
Heart [18]
  SUV: 2.7
Heart [19]
  SUV: 0.7
Intestine [20]
  Drug uptake: 8.9 %ID
Intestine [21]
  Drug uptake: 35.7 %ID
Stomach [22]
  Drug uptake: 1.3 %ID
Stomach [23]
  Drug uptake: 1.8 %ID
Blood [24]
  Drug uptake: 4.5 %ID and 1.9 % ID/g
  SUV: 0.6
Blood [25]
  Drug uptake: 5 %ID and 2.1 % ID/g
  SUV: 0.7
Brain [26]
  Drug uptake: 1.3 %ID and 2.9 % ID/g
  SUV: 1
Brain [27]
  Drug uptake: 0.7 %ID and 1.6 % ID/g
  SUV: 0.6
[28]
  remaining at 2 min: 84%
[29]
  remaining at 10 min: 52%
[30]
  remaining at 0.5 h: 12%
[31]
  remaining at 2 min: 95%
[32]
  remaining at 10 min: 79%
[33]
  remaining at 0.5 h: 48%

## Cc1c(CCN2CCOCC2)c2cc(O[11CH3])ccc2n1C(=O)c1cccc(Cl)c1Cl
Brain [34]
  Drug uptake: 0.1 %ID
Striatum [35]
  Ratio: 1.6
